# Assays:
# [1] = test system: Trypanosoma brucei rhodesiense; assay: In vitro anti trypanosomal activity against Trypanosomal 269 (KETRI)strain; assay type: functional, organism-based
# [2] = test system: Trypanosoma brucei rhodesiense; assay: In vitro anti trypanosomal activity against Trypanosomal 243 (KETRI)strain; assay type: functional, organism-based
# [3] = test system: Trypanosoma brucei brucei; assay: In vitro anti trypanosomal activity against Trypanosomal 110 (EATRO)strain; assay type: functional, organism-based
# [4] = test system: Trypanosoma brucei rhodesiense; assay: In vitro anti trypanosomal activity against Trypanosomal 243 As 10e-3 (KETRI)strain; assay type: functional, organism-based
# [5] = test system: Mus musculus; assay: Number of mice cured to that of 5 treated with the compound at 10 mg/kg for 3 days; assay type: functional
# [6] = test system: L1210; assay: In vitro Anti Neoplastic Activity against L1210 murine leukemia Cell lines; assay type: functional, cell-based; settings: Mus musculus
# Summary of the method: (§1)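 SRB growth assay. Cell lines were grown as monolayers in RPMI-1640 with 5% FCS, 5% NuSerum IV, 20 mM HEPES and 2 mM glutamine, and seeded at 400–1200 cells/well. They attached for 15–18 h before drug. Ten concentrations over 5 logs were tested, with final DMSO ≤0.25%. Exposure was 72 h at 37 °C. Cells were TCA-fixed, stained with sulforhodamine B and read at OD 570 nm. IC50 is 50% growth inhibition.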
# [7] = test system: Mus musculus; assay: Nnumber of mice cured to that of 5 treated with the compound at 50 mg/kg for 3 days; assay type: functional
# [8] = test system: Trypanosoma brucei brucei; assay: Mean survival days against T.b. brucei LAB 110 EATRO tested in mice administration at 100 mg/kg for 7 days.; assay type: functional
# Summary of the method: (§2)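 Female Swiss-Webster mice (20 g) were infected with 2.5×10^5 trypanosomes from a rat infection. Compounds were dissolved in water and given at the stated daily dose by 7 day miniosmotic pumps implanted aseptically. There were 5 mice per group. Viability was checked daily and tail-vein blood smears weekly. The value is mean survival in days. Mice were scored cured if they survived >30 days beyond untreated controls with no parasitemia.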
# [9] = test system: Trypanosoma brucei rhodesiense; assay: Mean survival days against T.b. rhodesiense KETRI 243 tested in mice after intra peritoneal administration at 25 mg/kg for 7 days.; assay type: functional
# [10] = test system: Trypanosoma brucei rhodesiense; assay: Mean survival days against T.b. rhodesiense KETRI 243 tested in mice after intra peritoneal administration at 50 mg/kg for 7 days.; assay type: functional
# [11] = test system: L1210; assay: In vitro inhibition of AdoMetDC derived from L1210 Murine Leukemia Cells.; assay type: functional; settings: Mus musculus, read-out: ID50 (the source's name)
# [12] = test system: MCF7; assay: In vitro anti Neoplastic Activity against Human Breast adenocarcinoma MCF-7 Cell lines; assay type: functional, cell-based; summary of the method: as §1
# [13] = test system: Trypanosoma brucei brucei; assay: Mean survival days against T.b. brucei LAB 110 EATRO tested in mice administration at 25 mg/kg for 7 days.; assay type: functional; summary of the method: as §2
# [14] = test system: Human immunodeficiency virus 1; assay: In Vitro Anti-HIV activity in CEM cells; assay type: functional, organism-based; settings: Human immunodeficiency virus 1, CCRF-CEM
# Summary of the method: (§3)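 Syncytial plaque assay: log-phase CEM-SS cells were PBS-washed and plated at 50 000 per well in serum-free RPMI-1640 on poly-L-lysine-coated wells (30 min, 37 °C). They were inoculated with HIV-1 (60–90 PFU) for 120 min, then overlaid with compound in growth medium (2-fold dilutions, 0.00015–20 μM). A second overlay followed on day 3, with 5 days total. EC50 is 50% inhibition of plaque formation. TC50 is morphological change in noninfected CEM-SS cells.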
# [15] = test system: Trypanosoma brucei brucei; assay: Mean survival days against T.b. peritoneal administration at 25 mg/kg for 3 days.; assay type: functional
# [16] = test system: Trypanosoma brucei brucei; assay: Mean survival days against T.b. peritoneal administration at 50 mg/kg for 3 days.; assay type: functional
# [17] = test system: A121; assay: In vitro anti Neoplastic Activity against Human ovarian carcinoma A121 Cell lines;Value ranges from (1-30); assay type: functional, cell-based; summary of the method: as §1
# [18] = test system: MCF7; assay: In vitro anti Neoplastic Activity against Adriamycin resistant Human Breast adenocarcinoma MCF7-Adr Cell lines; assay type: functional, cell-based; summary of the method: as §1
# [19] = test system: CCRF-CEM; assay: Concentration that causes morphological changes in noninfected CEM-SS cells; assay type: functional; settings: Homo sapiens, read-out: TC50 (the source's name)
# [20] = test system: Mus musculus; assay: Number of mice cured to that of 5 treated with the compound at 25 mg/kg for 3 days; assay type: functional
# [21] = test system: Mus musculus; assay: Number of mice cured to that of 5 treated with the compound at 50 mg/kg for 7 days; assay type: functional
# [22] = test system: Trypanosoma brucei brucei; assay: Mean survival days against T.b. peritoneal administration at 10 mg/kg for 3 days.; assay type: functional
# [23] = test system: A549; assay: In vitro anti Neoplastic Activity against Human non small cell lung carcinoma A549 Cell lines;Value ranges from (3-10).; assay type: functional, cell-based; summary of the method: as §1
# [24] = Differential selectivity as the ratio of TC50 value to that of EC50 value.; assay type: functional; summary of the method: as §3
# [25] = species on record: Mus musculus; assay: Number of mice cured to that of 5 treated with the compound for 7 days
# [26] = test system: Mus musculus; assay: Number of mice cured to that of 5 treated with the compound at 25 mg/kg for 7 days; assay type: functional
# [27] = test system: Trypanosoma brucei rhodesiense; assay: Mean survival days against T.b. rhodesiense KETRI 243 tested in mice after intra peritoneal administration at 50 mg/kg for 7 days.
# [28] = test system: HT-29; assay: In vitro anti Neoplastic Activity in Human Colon adenocarcinoma HT-29 Cell lines;Value ranges from (3-30).; assay type: functional, cell-based; summary of the method: as §1
# [29] = test system: Mus musculus; assay: Number of mice cured to that of 5 treated with the compound at 100 mg/kg for 7 days; assay type: functional
# [30] = test system: Trypanosoma brucei brucei; assay: Mean survival days against T.b. brucei LAB 110 EATRO tested in mice administration at 50 mg/kg for 7 days.; assay type: functional; summary of the method: as §2
# [31] = test system: Trypanosoma brucei rhodesiense; assay: In vitro antitrypanosomal activity against Trypanosomal 243 (KETRI)strain; assay type: functional, organism-based
# [32] = test system: Trypanosoma brucei brucei; assay: In vitro antitrypanosomal activity against Trypanosomal 110 (EATRO)strain; assay type: functional, organism-based
# [33] = test system: Trypanosoma brucei rhodesiense; assay: In vitro antitrypanosomal activity against Trypanosomal 243 As 10e-3 (KETRI)strain; assay type: functional, organism-based
# [34] = test system: Trypanosoma brucei rhodesiense; assay: In vitro antitrypanosomal activity against Trypanosomal 269 (KETRI)strain; assay type: functional, organism-based
# [35] = test system: L1210; assay: In vitro Neoplastic Activity against L1210 mucerine leukemia Cell lines; assay type: functional, cell-based; settings: Mus musculus; summary of the method: as §1
# [36] = test system: HT-29; assay: In vitro Anti Neoplastic Activity in Human Colon adenocarcinoma HT-29 Cell lines; assay type: functional, cell-based; summary of the method: as §1
# [37] = test system: A121; assay: In vitro Anti Neoplastic Activity against Human ovarian carcinoma A121 Cell lines; assay type: functional, cell-based; summary of the method: as §1
# [38] = test system: A549; assay: In vitro Anti Neoplastic Activity against Human non small cell lung carcinoma A549 Cell lines; assay type: functional, cell-based; summary of the method: as §1
# [39] = test system: L1210; assay: In vitro inhibition of AdoMetDC derived from L1210 Murine Leukemia Cells at a dose of 100 uM; assay type: functional; settings: Mus musculus
# [40] = test system: MCF7; assay: In vitro Anti Neoplastic Activity against Human Breast adenocarcinoma MCF-7 Cell lines; assay type: functional, cell-based; summary of the method: as §1
# [41] = test system: MCF7; assay: In vitro Anti Neoplastic Activity against Adriamycin resistant Human Breast adenocarcinoma MCF7-Adr Cell lines; assay type: functional, cell-based; summary of the method: as §1
# [42] = test system: L1210; assay: In Vitro inhibition of L1210 Murine Leukemia Cells by the compound at a dose of 100 uM; assay type: functional; settings: Mus musculus
# [43] = test system: Trypanosoma brucei rhodesiense; assay: In Vitro inhibition of Trypanosomal 243 (KETRI)strain by the compound at a dose of 100 uM; assay type: functional
structure (smiles),measurement,setting,value
CN(C/C=C\CN)C[C@H]1O[C@@H](n2cnc3c(N)nc(N)nc32)[C@H](O)[C@@H]1O,IC50,[1],19 µM
same,IC50,[2],3.8 µM
same,IC50,[3],4.5 µM
same,IC50,[4],2 µM
CC(=O)OC1C(CN(C)C/C=C\CN)OC(n2cnc3c(N)ncnc32)C1OC(C)=O (stereo not given),No. of cures,[5],4
same,IC50,[6],20 µM
same,No. of cures,[7],5
same,MSD,[8],26 days
same,MSD,[9],18 days
same,MSD,[10],21.2 days
same,IC50,[11],0.82 µM
same,IC50,[12],51 µM
same,MSD,[13],>34 days
same,EC50,[14],0.05 µM
same,MSD,[15],33 days
same,MSD,[16],>34 days
same,IC50,[17],30 µM
same,IC50,[18],> 100 µM
same,IC50,[1],0.02 µM
same,CC50,[19],12 µM
same,No. of cures,[20],4
same,No. cured,[21],0
same,No. of cures,[21],5
same,MSD,[22],17 days
same,IC50,[23],10 µM
same,Ratio,[24],240
same,No. cured,[25],0
same,No. cured,[26],0
same,No. of cures,[26],5
same,IC50,[2],0.014 µM
same,IC50,[3],0.014 µM
same,MSD,[27],21.2 days
same,IC50,[28],30 µM
same,No. of cures,[29],4
same,IC50,[4],0.054 µM
same,MSD,[30],>34 days
CN(C/C=C\CN)CC1OC(n2cnc3c(N)ncnc32)CC1O (stereo not given),IC50,[11],20 µM
same,IC50,[31],2.9 µM
same,IC50,[32],4.2 µM
same,IC50,[33],30 µM
same,IC50,[34],74 µM
same,IC50,[35],500 µM
CN(C/C=C\CN)CC(CO)OC(CO)n1cnc2c(N)ncnc21 (stereo not given),IC50,[6],> 600 µM
same,IC50,[36],112 µM
same,IC50,[37],41 µM
same,IC50,[38],> 100 µM
same,inhibition at 100 µM,[39],27%
same,IC50,[40],63 µM
same,IC50,[2],15 µM
same,IC50,[41],78 µM
same,IC50,[3],16 µM
CN(Cc1ccccc1CN)C[C@H]1OC(n2cnc3c(N)ncnc32)[C@H](O)[C@@H]1O (stereo not given in full),IC50,[6],> 600 µM
same,inhibition at 100 µM,[42],41%
same,IC50,[3],14 µM
same,inhibition at 100 µM,[43],42%
